Laboratory results from article PMC6400523 (The Journal of General Physiology, 2019).

How the values were obtained:
rat ASCT2 = target: T1, rat ASCT2 (Rattus norvegicus, UniProt D3ZJ25); format: cell-based; settings: for Behaviour in anion current assay (inhibitor / substrate): rASCT2, direction of induced current
T1 sequence (D3ZJ25 1-555): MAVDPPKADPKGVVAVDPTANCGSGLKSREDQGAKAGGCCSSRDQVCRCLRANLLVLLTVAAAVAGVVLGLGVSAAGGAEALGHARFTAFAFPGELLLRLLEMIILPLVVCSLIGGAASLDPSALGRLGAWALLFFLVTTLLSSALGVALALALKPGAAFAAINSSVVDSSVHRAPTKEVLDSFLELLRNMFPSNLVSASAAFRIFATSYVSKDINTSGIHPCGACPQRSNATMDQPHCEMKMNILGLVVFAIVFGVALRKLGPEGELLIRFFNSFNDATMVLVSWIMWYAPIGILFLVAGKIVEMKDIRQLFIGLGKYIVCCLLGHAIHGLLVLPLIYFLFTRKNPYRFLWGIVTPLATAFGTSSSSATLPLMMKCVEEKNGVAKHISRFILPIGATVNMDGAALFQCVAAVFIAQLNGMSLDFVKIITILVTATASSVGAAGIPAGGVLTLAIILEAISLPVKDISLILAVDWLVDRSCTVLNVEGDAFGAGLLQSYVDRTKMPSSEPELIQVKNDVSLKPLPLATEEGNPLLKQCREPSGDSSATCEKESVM
Summary of the method: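 HEK293 cells cotransfected with rASCT2 and YFP cDNA; whole-cell recording 24–30 h later at 0 mV. External 140 mM NaCl, 2 mM MgCl2, 2 mM CaCl2, 10 mM HEPES pH 7.40; NaSCN pipette solution with 10 mM alanine. 1 mM L-alanine control; outward current = leak inhibition. Ki from Michaelis–Menten-like fit, including varied alanine; Imax from 1 mM response and Km. ≥4 repeats.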

hASCT2 = target: T2, hASCT2 (Homo sapiens, UniProt Q15758); experiment: Current recording in HEK293 cells expressing human ASCT2; format: cell-based
T2 sequence (Q15758 1-541): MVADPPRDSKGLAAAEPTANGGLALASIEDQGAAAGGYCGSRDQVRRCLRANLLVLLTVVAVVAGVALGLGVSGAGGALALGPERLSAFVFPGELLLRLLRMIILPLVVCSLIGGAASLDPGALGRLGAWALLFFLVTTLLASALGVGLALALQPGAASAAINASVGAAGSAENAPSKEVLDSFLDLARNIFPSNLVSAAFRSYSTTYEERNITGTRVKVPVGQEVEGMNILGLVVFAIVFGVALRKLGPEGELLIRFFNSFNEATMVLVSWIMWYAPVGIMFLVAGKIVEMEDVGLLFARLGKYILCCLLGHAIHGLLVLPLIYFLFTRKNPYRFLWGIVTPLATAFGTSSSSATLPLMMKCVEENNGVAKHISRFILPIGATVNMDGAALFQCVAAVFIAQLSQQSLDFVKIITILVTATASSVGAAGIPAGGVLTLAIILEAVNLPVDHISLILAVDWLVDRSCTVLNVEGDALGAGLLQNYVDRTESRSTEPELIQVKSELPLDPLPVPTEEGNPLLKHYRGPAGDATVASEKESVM

Row | Behaviour in anion current assay (inhibitor / substrate) (rat ASCT2) | Compound | other results
1 | borderline substrate-like properties | CS(N)(=O)=O [Compound 2b, methanesulfonamide] | 
2 |  | C[C@H](N)C(=O)O [alanine, L-alanine] | Current for saturating alanine in hASCT2 (hASCT2): < 20 pA
3 | properties of a transported substrate | NC[C@H](N)C(=O)O [Compound 1, L-2,3-diaminopropionic acid] | 
4 |  | 4-fluorobenzene sulfonamide [Compound 9b] | Imax, maximum current at saturating concentration (rat ASCT2; rASCT2, compared with current induced by 1 mM alanine): highest outward current
